Consider 91 molecules from PubChem BioAssay AID504382 (The Scripps Research Institute Molecular Screening Center, 2011).

Screen size: about 2,500 compounds; about 460 (18%) were called active.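 The calls were made as follows: active = mean activation above a cutoff of low control average plus 3 SD from the earlier screen (cut at about 12% in these data); inactive = the rest.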 Only a sample is shown.

This assay is described as follows: compound fluorescence interference without thin filaments, confirmation, artefact control for cardiac RTF calcium sensitizer project, biochemical (AID 504382). The settings on record: IANBD fluorescence interference counterscreen, buffer, EC20 Ca2+; at 7.2 µM; active compounds read high. Summed up: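 Also added: EC20 calcium, 0.472 mM; dosing: single nominal 7.2 µM compound dose, 0.7% DMSO final; timing: 15 min, 25 °C; detection: fluorescence intensity, excitation 480 nm, emission 540 nm; replicates: each compound tested in triplicate wells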
Consider `CCOc1ccc(N2C(=O)NC(=O)/C(=C\c3ccc(N4CCCCC4)o3)C2=O)cc1`, for which the fluorescence artifact activation is 51.4% (active).

With `CCN(CC)c1ccc(N=Cc2c(O)n(Cc3ccco3)c(=O)[nH]c2=O)cc1`, the fluorescence artifact activation was 0.1% (inactive). Regarding `CCOCCCn1c(N)c(C(=O)Nc2sc3c(c2C(=O)OC)CCCC3)c2nc3ccccc3nc21`, the fluorescence artifact activation is 2.92% (inactive). For `CCN1C(=O)C(=Cc2ccc(N3CCOCC3)o2)C(=O)N(CC)C1=S`, the fluorescence artifact activation was 0.14% (inactive).

For `CCN1C[C@]2(CO)CC[C@H](OC)[C@@]34C5C[C@H]6[C@H](OC)C5[C@](O)(C[C@H]6OC)[C@@H](C(OC)C23)[C@@H]14` (stereo partly specified), the fluorescence artifact activation is 2.26% (inactive).

Turning to `C=CCN1C(=O)/C(=C/c2ccc(N3CCOCC3)o2)C(=O)NC1=S`, the fluorescence artifact activation is 5.89% (inactive).

For `CCN(CC)C(=O)c1ccc(NC(=O)COc2ccc([N+](=O)[O-])cc2Cl)cc1`, the fluorescence artifact activation is 0.19% (inactive).

Regarding `CN1C(=O)C(=Cc2ccc(N3CCOCC3)o2)C(=O)N(C)C1=O`, the fluorescence artifact activation is 16.2% (active). Consider `CC1(C)OC(c2ccccc2)=C/C(=C/C=C2C(=O)NC(=O)NC2=O)O1`, for which the fluorescence artifact activation was 0.3% (inactive). Take `OC12CCCCC1C(c1ccccc1)NCC2` (stereo unspecified): the fluorescence artifact activation was 0.14% (inactive). For `O=[N+]([O-])c1ccc(N2CCCC2)c2ncccc12`, the fluorescence artifact activation is 9.73% (inactive).

Consider `FC(F)(F)c1ccc2c(c1)nnn2C1CCN(Cc2nnnn2Cc2ccccc2)CC1`, for which the fluorescence artifact activation was 0.25% (inactive). `Cc1cccc(N2C(=O)NC(=O)/C(=C\c3ccc4c(c3)CCCN4Cc3ccccc3)C2=O)c1`: the fluorescence artifact activation was 0.72% (inactive). `CN1C[C@H](CO)C=C2c3cccc4[nH]cc(c34)C[C@H]21`: the fluorescence artifact activation was 0.35% (inactive). As to `COc1ccc(N=Nc2c(O)[nH]c(=S)[nH]c2=O)cc1`, the fluorescence artifact activation is 0.58% (inactive). For the molecule `O=C(O)C1=CC2c3ccccc3C1c1ccccc12`, the fluorescence artifact activation is 0.01% (inactive). For the molecule `Cc1ccc(/C=C2/Sc3ccc(C(=O)N4CCC5(CC4)OCCO5)cc3NC2=O)cc1`, the fluorescence artifact activation is 38.7% (active).

Regarding `CC(C)n1c(=O)c(C=Nc2cccc([N+](=O)[O-])c2)c(O)n(CCc2ccccc2)c1=O`, the fluorescence artifact activation was 1.6% (inactive).

Turning to `CCCCN1C(=O)NC(=O)C2(Cc3ccccc3N3CCOCC32)C1=O` (stereo unspecified), the fluorescence artifact activation is -0.11% (inactive). With `O=c1[nH]c(=S)n(-c2ccccc2Cl)c(O)c1C=NCCN1CCNCC1`, the fluorescence artifact activation was 660% (active).

On to `C=CCN1C(=O)/C(=C\c2ccc(N3CCOCC3)o2)C(=O)NC1=S`, for which the fluorescence artifact activation is 0.23% (inactive). The figure for `CC1=NCCc2c1[nH]c1cc(O)ccc21` is 0.1% (inactive). Regarding `O=c1[nH]c(O)c(C=Nc2ccccc2Oc2ccccc2)c(=O)[nH]1`, the fluorescence artifact activation is 0.37% (inactive). On to `COc1ccccc1N1C(=O)NC(=O)/C(=C/c2ccc3c4c(cccc24)CC3)C1=O`, for which the fluorescence artifact activation is 0.07% (inactive). The figure for `CCCc1cc(=O)oc2cc(OCC(=O)N3CCC(C(=O)O)(c4ccccc4)CC3)ccc12` is 0.1% (inactive); for `N#CC(C#N)=Cc1ccc(-c2ccccc2F)o1` it is 6.89% (inactive). With `CCCCCCC(=O)N/N=C/c1c(O)n(CCc2ccccc2)c(=O)[nH]c1=O`, the fluorescence artifact activation is 0.04% (inactive). As to `CCN(CC)c1ccc(/C=C2\C(=O)NC(=S)N(c3ccc(OC)cc3OC)C2=O)o1`, the fluorescence artifact activation is 0.1% (inactive).

With `CN1Cc2c(c(C#N)c(N)n(C)c2=S)CC1(C)C`, the fluorescence artifact activation was -0.06% (inactive).

On to `O=C1NC(=O)N(c2ccc3c(c2)OCO3)C(=O)/C1=C\c1ccc(N2CCCCC2)o1`, for which the fluorescence artifact activation was 0.37% (inactive). `CC(C)C[C@H]1C(=O)N2CCC[C@H]2[C@]2(O)O[C@](NC(=O)[C@@H]3C=C4c5cccc6[nH]cc(c56)C[C@H]4N(C)C3)(C(C)C)C(=O)N12`: the fluorescence artifact activation was 0.12% (inactive). Turning to `Cc1cc(N2CCCC2)ccc1C=C(C#N)C#N`, the fluorescence artifact activation was 17.8% (active). For the molecule `CCCCC(=O)N/N=C/c1c(O)n(CC)c(=S)n(CC)c1=O`, the fluorescence artifact activation was 0.21% (inactive). The value for `CN1C(=O)/C(=C/c2ccc(N3CCCCCC3)o2)C(=O)NC1=S` was 1.84% (inactive). The figure for `O=C1NC(=S)SC1=Cc1ccc(N(CCCl)CCCl)cc1` is -0.09% (inactive). As to `Cc1cc(C)c(Cn2c(C(=O)O)c(C=O)c3ccccc32)c(C)c1`, the fluorescence artifact activation was 0.05% (inactive). Consider `Cc1ccc(N2C(=O)NC(=O)/C(=C\c3ccoc3)C2=O)cc1`, for which the fluorescence artifact activation was 0.07% (inactive).

As for `NC(=O)c1c(NC(=O)c2ccc(S(=O)(=O)N(CCCl)CCCl)cc2)sc2c1CCCCC2`, the fluorescence artifact activation is 0.08% (inactive). On to `CNS(=O)(=O)c1ccc(N=Cc2c(O)n(-c3ccccc3)c(=O)[nH]c2=O)cc1`, for which the fluorescence artifact activation was 8.1% (inactive).

As to `C/C(=N\N1CCCCC1c1cccnc1)c1c(O)n(C2CCCCC2)c(=S)[nH]c1=O` (stereo unspecified), the fluorescence artifact activation is 13.8% (active).

Turning to `O=c1[nH]c(=O)n(C2CCCCC2)c(O)c1/C=C/C=Nc1ccccc1`, the fluorescence artifact activation was 0.28% (inactive). The figure for `C[C@]12CCC(=O)C=C1CC[C@@H]1[C@@H]2CC[C@]2(C)C(=O)CC[C@@H]12` is 0.01% (inactive); for `Cc1ccc(-n2c(O)c(C=NCC3CCCO3)c(=O)[nH]c2=O)c(C)c1` (stereo unspecified) it is 0.07% (inactive); for `O=c1[nH]c(=S)n(-c2ccc(Br)cc2)c(O)c1C=Nc1ccc(N2CCOCC2)cc1` it is 0.07% (inactive). The figure for `O=c1[nH]c(=O)n(Cc2ccc(F)cc2)c(O)c1/C=N/Nc1ccccc1` is 6.04% (inactive); for `O=C1NC(=O)C(=Cc2ccc(N3CCOCC3)o2)C(=O)N1` it is -0.04% (inactive); for `Cc1ccccc1N1C(=O)NC(=O)/C(=C\c2cc(Br)c(N3CCOCC3)o2)C1=O` it is -0.03% (inactive). For the molecule `Cc1ccc(C)c(Cn2c(C(=O)O)c(C=O)c3ccccc32)c1`, the fluorescence artifact activation was 0.2% (inactive).

Regarding `CCC1(C)OC(c2ccccc2)=C/C(=C/C=C2C(=O)NC(=O)NC2=O)O1` (stereo unspecified), the fluorescence artifact activation was 4.44% (inactive).

Take `CCN(CC)c1ccc(/C=C2\C(=O)NC(=S)N(C)C2=O)o1`: the fluorescence artifact activation is 7.26% (inactive). As for `CCN(CC)c1ccc(/C=C/[N+](=O)[O-])cc1`, the fluorescence artifact activation was 3.43% (inactive).

For `Cc1cc(C=C(C#N)C#N)ccc1N1CCCC1`, the fluorescence artifact activation was 0.79% (inactive). Regarding `N#CC(C#N)=Cc1ccc(C=C(C#N)C#N)cc1`, the fluorescence artifact activation is 0.08% (inactive). In the case of `CN1C(=O)C(=Cc2ccc(N3CCCCCC3)o2)C(=O)N(C)C1=S`, the fluorescence artifact activation was 35.9% (active). `CCc1ccccc1N1C(=O)/C(=C/c2ccc(N3CCN(C)CC3)o2)C(=O)NC1=S`: the fluorescence artifact activation was 119% (active).

For `Cc1cccc(N2C(=O)/C(=C/c3ccc(N4CCN(C)CC4)o3)C(=O)NC2=S)c1C`, the fluorescence artifact activation was 0.2% (inactive). The figure for `Cc1ccccc1N1C(=O)NC(=O)/C(=C/c2ccc(N3CCOCC3)o2)C1=O` is 14.1% (active); for `Cc1cc(Cl)nc(N)n1` it is 14.3% (active).

As to `Cn1c(O)c(/C=C/C=Nc2ccccc2)c(=O)n(C)c1=S`, the fluorescence artifact activation was 5.68% (inactive). Take `COC(=O)C1=C(c2cccc(OC)c2OC)C[C@@H]2CC[C@H]1N2C(=O)NCc1ccco1`: the fluorescence artifact activation was 1.08% (inactive). The value for `C=CCn1c(O)c(C=NC2CCN(Cc3ccccc3)CC2)c(=O)[nH]c1=O` was -0.06% (inactive); that for `CC(C)c1ccc(N2C(=O)NC(=O)/C(=C/C=C/c3ccco3)C2=O)cc1` was -0.06% (inactive). `CCOCCCNC(=O)C1c2cc(OC)c(OC)cc2C(=O)N2CCCCC12` (stereo unspecified): the fluorescence artifact activation is 0.42% (inactive). The figure for `CN1C(=O)C(=Cc2sc(=O)n(-c3ccccc3)c2N2CCCCC2)C(=O)N(C)C1=O` is -0.07% (inactive); for `CCOC(=O)c1cc(CC)sc1/N=C/c1c(O)[nH]c(=S)[nH]c1=O` it is 1.47% (inactive); for `CN1C(=O)C(=Cc2ccc(N3CCOCC3)o2)C(=O)N(C)C1=S` it is 0.02% (inactive). As for `C=Cn1ccnc1P(=S)(c1nccn1C=C)c1nccn1C=C`, the fluorescence artifact activation was 6.72% (inactive).

`COc1ccc(CC(=O)N2CCN(C)CC2)cc1OC`: the fluorescence artifact activation is 0.89% (inactive). As to `Nc1c2c(nc3ccccc13)CCN(Cc1ccccc1)C2`, the fluorescence artifact activation is 26.4% (active).

As to `CN1CCN(Cc2cn(C)c3ccccc23)CC1CCO` (stereo unspecified), the fluorescence artifact activation was 10.6% (inactive).

For the molecule `COc1ccc(N2C(=O)/C(=C/c3ccc(N(C)C)o3)C(=O)NC2=S)cc1`, the fluorescence artifact activation was 92% (active). For the molecule `Cc1cccc(-n2c(O)c(/C=C/C=Nc3ccccc3)c(=O)[nH]c2=O)c1`, the fluorescence artifact activation is 59.9% (active).

For the molecule `COC(=O)C1=C(c2ccc(F)cc2OCc2ccccc2)C[C@@H]2CC[C@H]1N2C(=O)NCc1ccc(OC)c(OC)c1`, the fluorescence artifact activation is 57% (active). As for `CCOP(=O)(Cc1cc(C#N)oc1C)OCC`, the fluorescence artifact activation was 0.13% (inactive). As for `COc1ccc(-n2c(O)c(/C=C/C=Nc3ccccc3)c(=O)[nH]c2=O)cc1`, the fluorescence artifact activation is -0.12% (inactive).

`COCCOC(=O)c1c(N)n(Cc2ccco2)c2nc3ccccc3nc12`: the fluorescence artifact activation is -0.01% (inactive). As to `O=C1NC(=O)N(Cc2ccccc2)C(=O)/C1=C\N1CCCc2ccccc21`, the fluorescence artifact activation was 2.74% (inactive).

With `Cc1cc(Cl)ccc1C(=O)C1CCCN(C2CCSCC2)C1` (stereo unspecified), the fluorescence artifact activation is 0% (inactive). Take `COc1cc(/C=C2/C(=O)NC(=O)N(c3ccc(C)cc3)C2=O)cc(OC)c1OC`: the fluorescence artifact activation is 0.06% (inactive). The value for `C#C[C@]1(O)CC[C@H]2[C@@H]3CCC4=Cc5nc6nc7ccccc7n6cc5C[C@]4(C)[C@H]3CC[C@@]21C` was 0.16% (inactive); that for `COc1ccc(N2C(=O)NC(=O)/C(=C\c3cn(C)c4ccccc34)C2=O)cc1` was -0.05% (inactive). The value for `O=Cc1c(C(=O)O)n(Cc2ccc(Cl)cc2)c2ccccc12` was 0.14% (inactive). The figure for `CC1=C[C@@H]2c3cccc4[nH]cc(c34)C[C@H]2N(C)C1` is 14.5% (active). As for `O=C1NC(=O)C(=Cc2cn(CCOc3ccc4c(c3)OCO4)c3ccccc23)C(=O)N1`, the fluorescence artifact activation is 1.05% (inactive).

With `CCC(CO)NC(=O)C1C=C2c3cccc4[nH]cc(c34)CC2N(C)C1` (stereo unspecified), the fluorescence artifact activation is 1.39% (inactive). The figure for `Cn1cc(C=C(C#N)C#N)c2ccccc21` is 20% (active); for `Cc1cc(N(CCCl)CCCl)ccc1C=Cc1ccncn1` it is 3.44% (inactive). `COc1ccc(OC)c(-n2c(O)c(C=NCCN3CCNCC3)c(=O)[nH]c2=S)c1`: the fluorescence artifact activation is 3.37% (inactive).

Turning to `CCCc1cc(=O)oc2cc(OCC(=O)N3C[C@H]4C[C@@H](C3)c3cccc(=O)n3C4)ccc12`, the fluorescence artifact activation was 36.4% (active).

Regarding `CCn1c(O)c(C=Nc2ccc(N3CCOCC3)cc2)c(=O)n(CC)c1=S`, the fluorescence artifact activation was 23.9% (active).

With `CN1CCN(c2ccc(/C=C3\C(=O)NC(=S)N(c4cccc(Br)c4)C3=O)o2)CC1`, the fluorescence artifact activation was -0.01% (inactive).
